# Assay outcomes from PubChem BioAssay.
# In the library only some 2.9% were active in any assay of this set; here they are far more common.
# TRPC6 inhibitor – mouse TRPC6 channel inhibition; Q61143; HEK293-TRPC6, membrane potential dye, ACh-evoked depolarization; stronger effect = lower value; B-score at 10 µM; 310,000 compounds, 1.1% hits;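 active means B-score under library mean minus 3 SD, initial fluorescence not abnormally high, positive integrated signal ratio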;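 further: B-score derived from integrated fluorescence ratio over the kinetic read; more negative B-score means stronger inhibition of depolarization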
# TRPC6 act – activators of mouse TRPC6 channel; B-score at 10 µM; Q61143; HEK293-TRPC6 membrane potential dye fluorescence; stronger effect = higher value; AID 2550; 310,000 compounds, 0.13% hits;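 active means B-score of the integrated fluorescence ratio above library mean plus 3 SD, and starting fluorescence ratio within library mean plus 5 SD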;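 further: higher score means more depolarization so channel activation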
# TRPC4 potent – allosterically enhances the mouse TRPC4 cation channel | Q9QUQ5 | HEK293 TRPC4beta/mu-opioid, DAMGO EC20, Fluo-4 Ca2+ flux; stronger effect = higher value | B-score at 10 µM | 310,000 compounds, 0.42% hits | AID 2227;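 active means B-score of calcium response area above 5 SD of library B-scores, with initial fluorescence ratio within 5 SD of library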;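 further: B-score of integrated fluorescence ratio over time as area under calcium response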
# Target sequence (Q9QUQ5 whole entry, looked up): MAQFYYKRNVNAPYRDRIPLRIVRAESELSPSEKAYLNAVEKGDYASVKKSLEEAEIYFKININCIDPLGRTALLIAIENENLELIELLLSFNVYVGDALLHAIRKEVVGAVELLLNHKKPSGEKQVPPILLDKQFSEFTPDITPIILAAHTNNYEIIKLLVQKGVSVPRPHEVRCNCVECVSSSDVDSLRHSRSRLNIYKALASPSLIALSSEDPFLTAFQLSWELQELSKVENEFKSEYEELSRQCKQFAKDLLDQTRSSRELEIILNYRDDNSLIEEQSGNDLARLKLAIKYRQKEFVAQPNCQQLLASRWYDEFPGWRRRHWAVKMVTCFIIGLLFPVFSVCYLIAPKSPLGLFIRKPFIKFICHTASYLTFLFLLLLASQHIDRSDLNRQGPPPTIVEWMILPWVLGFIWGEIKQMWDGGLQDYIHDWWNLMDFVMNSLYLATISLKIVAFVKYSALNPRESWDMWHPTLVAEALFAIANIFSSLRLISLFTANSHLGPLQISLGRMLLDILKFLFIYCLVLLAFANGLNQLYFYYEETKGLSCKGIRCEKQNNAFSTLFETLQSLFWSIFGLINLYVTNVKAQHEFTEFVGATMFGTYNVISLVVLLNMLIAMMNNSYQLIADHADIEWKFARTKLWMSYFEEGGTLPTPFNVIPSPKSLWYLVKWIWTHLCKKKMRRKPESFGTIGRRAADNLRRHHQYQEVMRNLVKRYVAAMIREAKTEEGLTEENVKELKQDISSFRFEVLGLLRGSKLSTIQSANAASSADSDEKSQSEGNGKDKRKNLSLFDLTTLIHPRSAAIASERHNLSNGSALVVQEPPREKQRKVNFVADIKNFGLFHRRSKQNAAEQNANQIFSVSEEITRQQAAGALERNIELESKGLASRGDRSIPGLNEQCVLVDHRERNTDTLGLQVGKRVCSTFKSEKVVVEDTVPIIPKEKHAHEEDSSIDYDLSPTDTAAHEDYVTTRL
# Kir21 block – inhibitors of mouse Kir2.1 inward-rectifier potassium channel | HEK293-Kir2.1, FluxOR thallium flux fluorescence; stronger effect = lower value | AID 1672 | P35561 | B-score at 10 µM | 310,000 compounds, 0.85% hits;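 active means fluorescence ratio B-score at or below minus 3 SD of library scores, with starting-brightness B-score within 2 SD, cut at about -4.2 in these data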;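 further: channel flux triggered by added potassium and thallium sulfate stimulus; B-score of peak minus minimum fluorescence over baseline after thallium stimulus; more negative B-score means stronger Kir2.1 block with less thallium influx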
# TRPC4 act – opens the mouse TRPC4 cation channel. Q9QUQ5. HEK293 TRPC4beta/mu-opioid, Fluo4 calcium fluorescence; stronger effect = higher value. B-score at 10 µM. 310,000 compounds, 0.49% hits. AID 2237;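 active means B-score above 5 SD of library B-scores, and initial fluorescence ratio not above library mean plus 5 SD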;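 further: positive B-score marks a calcium rise read as TRPC4 activation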
#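 Assay system – TRPC4beta and mu-opioid receptor HEK293 stable cells · Measured by – Fluo4 fluorescence, kinetic · Schedule – dye loading 45 min room temperature, 110 s kinetic read · Read-out – B-scored integrated calcium fluorescence ratio · Controls – buffer and maximal DAMGO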
# TRPC4 block – inhibitors of mouse TRPC4 channel; AID 2247; B-score at 10 µM; HEK293 TRPC4beta/mu-opioid, DAMGO-evoked Fluo4 calcium flux; stronger effect = lower value; 300,000 compounds, 0.39% hits; Q9QUQ5;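 active means B-score over 3 SD under the library average, no early fluorescence shift, positive overall ratio signal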
#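 material = TRPC4beta/mu-opioid receptor HEK293 cell line | probe or stimulus = sequential submaximal and maximal DAMGO stimulation | compound dosing = one concentration per compound | measured by = Fluo4 Ca2+ flux fluorescence | evaluation = integrated fluorescence ratio relative to baseline, converted to per-well B score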
# TRPC4 spec 2 – second selectivity test of TRPC6 inhibitors: effect on mouse TRPC4; shares compounds with TRPC6 inhibitor; HEK293 TRPC4/MOR, membrane potential dye fluorescence; channel activated by saturating DAMGO dose; inhibition, % at 10 µM; 920 compounds, 42% hits;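 active means compounds whose fluorescence signal differed from control wells by over 3 SD, either direction, in both duplicate plates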
# TRPC4 spec – selectivity of TRPC6 inhibitors: effect on mouse TRPC4; shares compounds with TRPC6 inhibitor; activity change, negative = inhibition, % at 10 µM; AID 2777; 920 compounds, 61% hits; HEK293 TRPC4/mu-opioid, membrane potential fluorescence;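 active means rise or fall in signal beyond 3 SD of buffer-only wells in both replicate plates, either sign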;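 further: integrated kinetic ratio of fluorescence range over baseline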
# HEK293 MPD ctr 2-1 – second counter-screen for TRPC6 inhibitors: parental HEK293 cells; shares compounds with TRPC6 inhibitor; parental HEK293 membrane potential dye fluorescence; maximal acetylcholine challenge after compound addition; signal change vs control, % at 10 µM; 920 compounds, 31% hits; AID 2779;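 active means membrane potential signal moving either way by over 3 SD of the maximum-effect control, in both duplicate plates, meaning non-specific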
# HEK293 MPD ctr-1 – checks TRPC6 inhibitor effects in parental HEK293 cells | parental HEK293 membrane potential dye fluorescence | AID 2780 | membrane potential signal change, % at 10 µM | 920 compounds, 60% hits | shares compounds with TRPC6 inhibitor;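 active means membrane potential signal shifting up or down by more than 3 SD of buffer-only wells, on both duplicate plates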
# HEK293 MPD ctr-2 – counter-screen for TRPC6 modulators: effect in parental HEK293 cells. shares compounds with TRPC6 inhibitor. membrane potential dye fluorescence. membrane potential signal change, % at 10 µM. 2,400 compounds, 51% hits. AID 488924;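 active means membrane potential signal moves up or down beyond 5 SD from buffer-only wells, on both duplicate plates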
# HEK293 MPD ctr 2-2 – second check of TRPC6 modulator effects in parental HEK293 cells. shares compounds with TRPC6 inhibitor. membrane potential dye fluorescence; after compound, maximal acetylcholine stimulation. inhibition, % at 10 µM. 2,400 compounds, 14% hits;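 active means membrane potential signal drops by more than 5 SD from the mean control signal, in both duplicate plates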;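 further: plate controls were acetylcholine ECmax control wells for no effect and buffer only wells for full effect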
# TRPC4 ctr mod – tests whether TRPC6 modulators also affect mouse TRPC4; shares compounds with TRPC6 inhibitor; HEK293 TRPC4/mu-opioid, membrane potential fluorescence; percent change from control (negative = decrease, positive = increase), % at 10 µM; 2,400 compounds, 69% hits;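 active means membrane potential signal moved up or down beyond 5 SD of buffer control wells, in both duplicate plates, actives on both sides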;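 further: plate controls were assay buffer wells for no effect and DAMGO maximal-effect wells for full effect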
# TRPC4 ctr inh 2 – second check of whether TRPC6 modulators also affect mouse TRPC4; HEK293 TRPC4/mu-opioid, membrane potential dye fluorescence; stimulated with maximal-effect DAMGO; shares compounds with TRPC6 inhibitor; inhibition, % at 10 µM; 2,400 compounds, 55% hits; AID 488928;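 active means drop in membrane potential signal beyond 5 SD of the control wells in both duplicate plates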;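 further: TRPC4 counter screen for TRPC6 hits run under conditions tuned for TRPC6 not TRPC4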
# TRPC6 block conf – mouse TRPC6 inhibitor confirmation | inhibition, % at 10 µM | AID 488960 | 3,300 compounds, 43% hits | shares compounds with TRPC6 inhibitor | HEK293-TRPC6, membrane potential dye, ACh-evoked depolarization;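 active means fluorescence ratio falls more than 5 SD below the full-stimulation control mean, in both duplicate runs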;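 further: integrated fluorescence ratio of peak minus minimum over baseline after agonist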
# TRPC6 act conf – mouse TRPC6 activator confirmation. 2,800 compounds, 11% hits. AID 488961. HEK293-TRPC6 membrane potential dye fluorescence, FDSS. shares compounds with TRPC6 inhibitor. activation, % at 10 µM;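 active means ratio signal rise beyond 5 SD above unstimulated control wells' mean, seen in both duplicate runs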;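 further: plate controls were buffer EC0 wells for no effect and acetylcholine ECmax response for full effect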
# * hit, by the source's call; i = inactive; nt = not tested or not shown.
SMILES,TRPC6 inhibitor,TRPC6 act,TRPC4 potent,Kir21 block,TRPC4 act,TRPC4 block,HEK293 MPD ctr-2,HEK293 MPD ctr 2-2,TRPC4 ctr mod,TRPC4 ctr inh 2,TRPC6 block conf,TRPC6 act conf,others
CNC(=S)N1N=C(c2ccc(C)cc2)CC1c1ccc(OC)c(OC)c1 (stereo not drawn),i,i,i,-1.68,i,i,nt,nt,nt,nt,nt,nt,
Cc1ccc(C(=O)N2CCN(S(=O)(=O)c3ccc(C)cc3)CC2)cc1,-5.13*,i,i,-1.22,i,i,i,i,i,i,79.0%*,nt,
CCOc1ccc(-n2c(-c3ccc(Cl)cc3)c[n+]3c2SCC3)cc1,-7.35*,i,i,-0.41,i,-6*,-71.0%*,80.0%*,i,35.5%*,42.5%*,i,
COC(=O)c1cc(C(=O)c2cc(F)ccc2O)cn2c(=O)c3c(C)c(C)sc3nc12,-5.43*,i,i,0.04,i,i,i,i,i,43.5%*,i,i,
CC1CCN(CC(C)CNC(=O)c2cc(-c3ccccn3)nc3ccccc23)CC1 (stereo not drawn),-8.58*,i,i,-0.83,i,i,nt,nt,nt,nt,i,i,TRPC4 spec 2=70.0%*;TRPC4 spec=i;HEK293 MPD ctr 2-1=208.5%*;HEK293 MPD ctr-1=i
Cc1nc2scc(C)n2c(=O)c1S(=O)(=O)N1CCN(c2ccc([N+](=O)[O-])cc2)CC1,i,i,i,1.94,i,i,nt,nt,nt,nt,nt,nt,
O=[N+]([O-])c1ccc(N2CCc3ccccc3C2)cc1,-5.26*,i,i,-2.92,i,i,i,i,i,i,i,i,
COC(=O)c1ccc(NC(=O)CNc2ccccc2)cc1,i,i,i,1.12,i,i,nt,nt,nt,nt,nt,nt,
CCOC(=O)Cc1csc(NC(=O)CSc2cc(Cl)ccc2Cl)n1,i,i,i,-0.05,i,i,nt,nt,nt,nt,nt,nt,
COc1ccc(-c2nc3ncccn3c2Nc2ccccc2)cc1,i,i,i,2.03,i,i,nt,nt,nt,nt,nt,nt,
Cc1cccc2c(=O)cc(C)n(CC(=O)N3CCCCC3)c12,-6.18*,i,i,-0.07,i,i,-260.5%*,i,-46.5%*,28.5%*,i,i,
Clc1ccccc1Sc1ccc(-c2ccccn2)s1,i,i,i,2.6,i,i,nt,nt,nt,nt,nt,nt,
N=c1c(C(=O)NC2CCCC2)cc2c(=O)n3ccccc3nc2n1Cc1ccccc1,-5.18*,i,i,0.12,i,i,-169.5%*,i,-34.5%*,48.0%*,i,i,
CCOc1ccccc1C(=O)NC1CCN(Cc2ccccc2)CC1,i,i,i,0.88,i,i,nt,nt,nt,nt,nt,nt,
C=CCn1c(O)c(C2=c3ccccc3=NC2=O)sc1=Nc1ccc(O)cc1,-8.02*,i,i,0.72,i,i,nt,nt,nt,nt,54.9%*,i,TRPC4 spec 2=i;TRPC4 spec=-15.0%*;HEK293 MPD ctr 2-1=i;HEK293 MPD ctr-1=-137.5%*
O=S(=O)(NCC1CCN(Cc2ccccc2)CC1)c1ccccc1C(F)(F)F,i,i,i,-0.84,i,i,nt,nt,nt,nt,nt,nt,
N=c1c2c(-c3ccccc3)c(-c3ccccc3)n(Cc3ccco3)c2ncn1CCN1CCOCC1,-9.88*,i,i,-5.3*,i,i,nt,nt,nt,nt,i,i,TRPC4 spec 2=40.5%*;TRPC4 spec=3.4%*;HEK293 MPD ctr 2-1=207.5%*;HEK293 MPD ctr-1=8.2%*
CCOC(=O)c1cnc2ccccc2c1NCCO,-5.64*,i,i,0.95,i,i,-108.0%*,i,-14.5%*,40.0%*,49.0%*,i,
CN(C)c1cc[n+](CC[n+]2ccc(N(C)C)cc2)cc1,-5.53*,i,i,-0.2,i,i,-233.5%*,i,-41.5%*,40.0%*,52.5%*,i,
CCOC(=O)c1cnc2ccc(Cl)cc2c1NCCN(C)C,-6.55*,i,i,-0.02,i,i,-104.5%*,i,-18.5%*,49.0%*,45.5%*,i,
N=c1c(C(=O)NCc2ccco2)cc2c(=O)n3ccccc3nc2n1CCc1ccccc1,-5.81*,i,i,-1.36,i,i,-80.5%*,i,-29.5%*,52.0%*,45.5%*,i,
COCC(C)NC(=O)c1ccc(CN2CCc3ccccc3C2)cc1 (stereo not drawn),-6.93*,i,i,-0.23,i,i,nt,nt,nt,nt,i,i,TRPC4 spec 2=i;TRPC4 spec=i;HEK293 MPD ctr 2-1=i;HEK293 MPD ctr-1=0.8%*
CCn1ncc(C2=NOC(C(=O)Nc3cnn(C45CC6CC(CC(C6)C4)C5)c3)C2)c1C (stereo not drawn),i,18.7*,i,2.59,i,i,i,i,i,i,nt,126.5%*,
CCc1nc2ccc(C)cc2c(C(=O)NC2CCCCC2C)c1C (stereo not drawn),i,13.6*,i,-0.63,i,i,425.5%*,i,102.5%*,31.0%*,i,148.0%*,
COC(=O)c1ccsc1NC(=O)CN1CCN(Cc2ccc3c(c2)OCO3)CC1,-6.65*,i,i,-3.49,i,i,nt,nt,nt,nt,i,nt,TRPC4 spec 2=i;TRPC4 spec=19.1%*;HEK293 MPD ctr 2-1=389.0%*;HEK293 MPD ctr-1=16.3%*
